Values after ≈ are worked out from the molar mass of the structure shown. Active and inactive are the calls of the source. No cut-off for these calls is given here.
Experiments:
[1] = system: Candida albicans; test: Antifungal activity against Candida albicans SC5314 grown in RPMI 1640 medium incubated for 24 hrs by microdilution method; assay type: functional; settings: SC5314, 24 h
How it was run: (§1)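 C. albicans standard strain SC5314 and clinical isolates g5 and 17# tested by broth microdilution in YNB or RPMI 1640 medium. Plates incubated at 35 °C for up to 72 h, with visual readings taken at 24 h. MIC taken as the lowest concentration preventing visible growth.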

[2] = system: Candida albicans; test: Antifungal activity against Candida albicans isolate g5 grown in YNB medium incubated for 24 hrs by microdilution method; assay type: functional; settings: isolate g5, 24 h; how it was run: as §1
[3] = system: Colletotrichum; test: Antifungal activity against Colletotrichum (W. anthracnose) assessed as reduction in growth at 50 mg/l by mycelium growth rate method relative to control; assay type: functional
How it was run: (§2)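 Mycelium growth rate method against S. sclerotiorum, P. capsici, P. piricola, R. cerealis, W. anthracnose and R. bakanae. Each compound tested at 50 mg/L, with chlorothalonil and PTB as controls. Relative inhibitory ratio (%) calculated from mycelial growth.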

[4] = Inhibition of SARS coronavirus M protease using AVLQSGFRKK as substrate by FRET assay; set-up: species or system Severe acute respiratory syndrome-related coronavirus
How it was run: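 Purified SARS-CoV Mpro assayed by FRET. Protein, compound and substrate were preheated at 37 °C and oscillated. Fluorescence (ex 320/em 405 nm) was read every 5 s for 200 reads. IC50 from V0/V = 1+[I]/IC50.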

[5] = system: Candida albicans; test: Inhibition of Candida albicans AHAS catalytic subunit at 10 uM using pyruvate as substrate measured after 30 mins by colorimetric method relative to control
How it was run: (§3)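 Colorimetric assay in 50 mM potassium phosphate pH 7.0 with 50 mM pyruvate, 1 mM thiamine diphosphate, 10 mM MgCl2 and 10 μM FAD. Incubated 30 min at 37 °C for plant AHAS and 30 °C for fungal AHAS. Acetolactate formed was then quantified.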

[6] = system: Arabidopsis thaliana; test: Inhibition of Arabidopsis thaliana AHAS catalytic subunit using pyruvate as substrate at 100 uM measured after 30 mins by colorimetric method relative to control; how it was run: as §3
[7] = system: Brassica rapa subsp. oleifera; test: Herbicidal activity against Brassica campestris L assessed as inhibition of rape root growth at 100 mg/l root growth incubated for 48 hrs relative to control; assay type: functional
How it was run: (§4)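 Rape seeds soaked in distilled water for 4 h, then placed on filter paper wetted with inhibitor solution, 15 seeds per 6-cm dish. Germinated in the dark at 28 °C for 48 h. Mean length of 10 roots per plate measured.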

[8] = system: Candida albicans; test: Antifungal activity against Candida albicans isolate 17 grown in YNB medium incubated for 24 hrs by microdilution method; assay type: functional; settings: isolate 17, 24 h; how it was run: as §1
[9] = system: Arabidopsis thaliana; test: Inhibition of Arabidopsis thaliana AHAS catalytic subunit using pyruvate as substrate at 10 uM measured after 30 mins by colorimetric method relative to control; how it was run: as §3
[10] = system: Candida albicans; test: Inhibition of Candida albicans AHAS catalytic subunit at 100 uM using pyruvate as substrate measured after 30 mins by colorimetric method relative to control; how it was run: as §3
[11] = system: Candida albicans; test: Antifungal activity against Candida albicans isolate g5 grown in RPMI 1640 medium incubated for 24 hrs by microdilution method; assay type: functional; settings: isolate g5, 24 h; how it was run: as §1
[12] = system: Brassica rapa subsp. oleifera; test: Herbicidal activity against Brassica campestris L assessed as inhibition of rape root growth at 10 mg/l root growth incubated for 48 hrs relative to control; assay type: functional; how it was run: as §4
[13] = system: Candida albicans; test: Antifungal activity against Candida albicans SC5314 grown in YNB medium incubated for 24 hrs by microdilution method; assay type: functional; settings: SC5314, 24 h; how it was run: as §1
[14] = system: Mythimna separata; test: Insecticidal activity against Mythimna separata assessed as larval mortality at 600 mg/l by leaf-dip method; assay type: functional
[15] = system: Phytophthora capsici; test: Antifungal activity against Phytophthora capsici assessed as reduction in growth at 50 mg/l by mycelium growth rate method relative to control; assay type: functional; how it was run: as §2
[16] = system: Candida albicans; test: Antifungal activity against Candida albicans isolate 17 grown in RPMI 1640 medium incubated for 24 hrs by microdilution method; assay type: functional; settings: isolate 17, 24 h; how it was run: as §1
[17] = system: Fusarium fujikuroi; test: Antifungal activity against Gibberella fujikuroi assessed as reduction in growth at 50 mg/l by mycelium growth rate method relative to control; assay type: functional; how it was run: as §2
[18] = system: Tobacco mosaic virus; test: Antiviral activity against Tobacco mosaic virus inoculated in Nicotiana tabacum leaves assessed as passivation by measuring local lesion numbers at 500 mg/l pre-incubated with virus for 30 mins followed by inoculation and measured up to 4 days; assay type: functional
How it was run: (§5)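 Passivation assay: TMV mixed with an equal volume of compound solution for 30 min, then rubbed onto the left half of N. tabacum L. leaves. The right half received virus mixed with solvent as control. Local lesions counted 3–4 days after inoculation. Compounds tested at 500 or 100 mg/L.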

[19] = system: Botryosphaeria berengeriana; test: Antifungal activity against Physalospora pyricola assessed as reduction in growth at 50 mg/l by mycelium growth rate method relative to control; assay type: functional; how it was run: as §2
[20] = system: Sclerotinia sclerotiorum; test: Antifungal activity against Sclerotinia sclerotiorum assessed as reduction in growth at 50 mg/l by mycelium growth rate method relative to control; assay type: functional; how it was run: as §2
[21] = system: Severe acute respiratory syndrome-related coronavirus; test: Inhibition of SARS coronavirus M protease using AVLQSGFRKK as substrate at 20 uM by FRET assay relative to control
How it was run: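 Purified SARS-CoV Mpro assayed by FRET. Protein, compound and substrate were preheated at 37 °C and oscillated. Fluorescence (ex 320/em 405 nm) was read every 5 s for 200 reads.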

[22] = system: Tobacco mosaic virus; test: Antiviral activity against Tobacco mosaic virus inoculated in Nicotiana tabacum leaves assessed as passivation by measuring local lesion numbers at 100 mg/l pre-incubated with virus for 30 mins followed by inoculation and measured up to 4 days; assay type: functional; how it was run: as §5
[23] = system: Ceratobasidium cereale; test: Antifungal activity against Rhizoctonia cerealis assessed as reduction in growth at 50 mg/l by mycelium growth rate method relative to control; assay type: functional; how it was run: as §2
[24] = Cytotoxicity against HEK293T cells assessed as reduction in cell growth incubated for 48 hrs by MTT assay; assay type: cell-based, HEK-293T; settings: human
How it was run: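 293T cells in logarithmic phase seeded at 12000 cells/well overnight, then exposed to a range of compound concentrations for 48 h. MTT added for a further 4 h, formazan dissolved in DMSO, and OD570 read. CC50 is the concentration reducing viability by 50%.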

[25] = system: Brassica rapa subsp. oleifera; test: Pre-emergence herbicidal activity against Brassica campestris assessed as reduction in growth at 300g/ha measured after 24 days green house pot method relative to control; assay type: functional; settings: 576 h
[26] = system: Echinochloa crus-galli; test: Post-emergence herbicidal activity against Echinochloa crus-galli assessed as reduction in growth at 300g/ha measured after 24 days by green house pot method relative to control; assay type: functional; settings: 576 h
[27] = system: Amaranthus retroflexus; test: Post-emergence herbicidal activity against Amaranthus retroflexus assessed as reduction in growth at 300g/ha measured after 24 days by green house pot method relative to control; assay type: functional; settings: 576 h
[28] = system: Brassica rapa subsp. oleifera; test: Post-emergence herbicidal activity against Brassica campestris assessed as reduction in growth at 300g/ha measured after 24 days by green house pot method relative to control; assay type: functional; settings: 576 h
[29] = system: Echinochloa crus-galli; test: Pre-emergence herbicidal activity against Echinochloa crus-galli assessed as reduction in growth at 300g/ha measured after 24 days by green house pot method relative to control; assay type: functional; settings: 576 h
[30] = system: Digitaria adscendens; test: Post-emergence herbicidal activity against Digitaria adscendens assessed as reduction in growth at 300g/ha measured after 24 days by based green house pot method relative to control; assay type: functional; settings: 576 h
[31] = system: Digitaria adscendens; test: Pre-emergence herbicidal activity against Digitaria adscendens assessed as reduction in growth at 300g/ha measured after 24 days by green house pot method relative to control; assay type: functional; settings: 576 h
[32] = system: Amaranthus retroflexus; test: Pre-emergence herbicidal activity against Amaranthus retroflexus assessed as reduction in growth at 300g/ha measured after 24 days by green house pot method relative to control; assay type: functional; settings: 576 h
[33] = system: Ceratobasidium cereale; test: Antifungal activity against Rhizoctonia cerealis assessed as reduction in growth mycelium growth rate method relative to control; assay type: functional, organism-based
How it was run: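 EC50 against R. cerealis derived from mycelium growth-rate inhibition over a concentration series, using a probit fit: Probit = m(log10[I] − log10[EC50]) + 5.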

Row | Compound | MIC [1] [µg/mL] | MIC [2] [µg/mL] | inhibition at 50 µg/mL [3] [%] | inhibition [5] [%] | inhibition [6] [%] | inhibition (INH) [7] [%] | MIC [8] [µg/mL] | inhibition [9] [%] | inhibition [10] [%] | MIC [11] [µg/mL] | inhibition (INH) [12] [%] | MIC [13] [µg/mL] | mortality at 600 µg/mL [14] [%] | inhibition at 50 µg/mL [15] [%] | MIC [16] [µg/mL] | inhibition at 50 µg/mL [17] [%] | inhibition at 50 µg/mL [19] [%] | inhibition at 50 µg/mL [20] [%] | inhibition [21] [%] | inhibition at 50 µg/mL [23] [%] | further results
1 | COc1nc(OC)nc(Sc2cccc(I)c2C#N)n1 | > 100 | > 100 | 33.3 | 45.4 | 66.7 | 51.6 | > 100 | 51.6 | 69.3 | > 100 | 0 | > 100 | 45 | 8.3 | > 100 | 30.3 | 29.7 | 11.1 | 100 | 52.4 | IC50 [4]: 3.3 µM; inhibition at 500 µg/mL [18]: 22.8%; inhibition [22]: inactive; CC50 at 48 h [24]: 30.5 µM
2 | COc1cc(OC)nc(Sc2ccc(Br)cc2C(=O)O)n1 | > 100 | > 100 | 40.5 | 50.5 | 100 | 93.6 | > 100 | 61 | 97 | > 100 | 80.7 | > 100 | 65 | 33.3 | > 100 | 27.3 | 37.5 | 63.9 | 0 | 72.6 | inhibition at 300 g/ha [25]: 89.9%; inhibition at 300 g/ha [26]: 72.3%; inhibition at 300 g/ha [27]: 58.7%; inhibition at 300 g/ha [28]: 80.2%; inhibition at 300 g/ha [29]: 0%; inhibition at 300 g/ha [30]: 12.8%; inhibition at 500 µg/mL [18]: 0%; inhibition at 300 g/ha [31]: 27%; inhibition at 100 µg/mL [22]: 0%; inhibition at 300 g/ha [32]: 93.8%
3 | COc1nc(OC)nc(Sc2ccc(Br)cc2C#N)n1 | > 100 | > 100 | 21.4 | 37.4 | 85.5 | 14 | > 100 | 57.3 | 81.1 | > 100 | 0 | > 100 | 20 | 8.3 | > 100 | 30.3 | 70.3 | 19.4 | 100 | 66.7 | IC50 [4]: 4.54 µM; inhibition at 500 µg/mL [18]: 0%; inhibition [22]: inactive; CC50 at 48 h [24]: 53.5 µM
4 | COc1cc(OC)nc(Sc2cccc(Cl)c2C(=O)O)n1 [PYRITHIOBAC] | > 100 | > 100 | 45.3 | 20 | 100 | 97 | > 100 | 96 | 40 | > 100 | 90.2 | > 100 |  | 44.7 | > 100 | 12.6 | 60.3 | 64.8 | 12.2 | 86.9 | inhibition at 300 g/ha [25]: 95.2%; inhibition at 300 g/ha [26]: 59.5%; inhibition at 300 g/ha [27]: 61.2%; inhibition at 300 g/ha [28]: 92.3%; EC50 [33]: 15.4 µg/mL (≈ 47.1 µM); inhibition at 300 g/ha [29]: 63.4%; inhibition at 300 g/ha [30]: 36.6%; inhibition at 300 g/ha [31]: 63.8%; inhibition at 300 g/ha [32]: 96.3%

— ChEMBL document CHEMBL4390648, “Chemical synthesis, crystal structure, versatile evaluation of their biological activities and molecular simulations of novel pyrithiobac derivatives” (Eur J Med Chem, 2019)
